Data as given in ChEMBL document CHEMBL4513216, “Probing the Open Global Health Chemical Diversity Library for Multistage-Active Starting Points for Next-Generation Antimalarials” (ACS Infect Dis, 2020).

Assay: Toxicity liver stage against HepG2, at 10uM
Format: cell-based
Parameters: test concentration 10 uM, cell line HepG2-A16-CD81EGFP
Details: human, HepG2-A16-CD81EGFP cells; read-out: INHIBITION
Procedure, shortened: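 Uninfected HepG2-A16-CD81EGFP cells, 3 × 10^3 per well, 1536-well, plated on prespotted compound at 10 μM final, parasite-free screening media added to match infected plates; puromycin 10 μM positive, DMSO 0.5% negative; run in parallel with 48 h PbLuc assay at 37 °C, 5% CO2; viability by CellTiter-Glo luminescence, normalized to controls.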

Structure (SMILES)	cytotoxicity at 10 µM
O=C(NC1CCCC1)c1ccc(COCC(F)(F)F)o1	10.6%
COc1ccc(CNc2c(N3CCN(C)CC3)c(=O)c2=O)cc1	2.4%
O=C(c1ccc[nH]1)N1CCO[C@H]2CC(COCc3ccccn3)C[C@@H]21 (stereo not given in full)	0.718%
Cc1ccc(CN2CC[C@@H](N(C)C(C)C)[C@@H]2Cc2ccccc2)o1	-3.52%
CC(C)n1cnc(-c2nc(C(=O)N3CCCC3)c3ccccn23)c1	6.47%
Cc1cccc(S(=O)(=O)N2Cc3c(CN(C)C)nn(C)c3C2)c1	-0.53%
Cc1ccc(-c2[nH]c3ccccc3c2C(=O)O)c(C)c1	12.3%
CCOC1Sc2nnc(C)n2N=C1c1ccc(Cl)cc1 (stereo not given)	11.3%
CCc1nn(-c2cc(Oc3ccccc3)nc(C)n2)c(N)c1C#N	3.62%
Cc1noc([C@H]2C[C@H]3OCC[C@H]3N(S(=O)(=O)C3CC3)C2)n1	-10.5%
CCS(=O)(=O)N1CCC(c2nc3ccc(-c4ccccc4)cn3n2)CC1	-7.41%
CCn1nc(C)c2c1cnn2CC(=O)N1CCN(C)CC1	4.92%
Cc1cc(C)n(Cc2cccc(C(=O)NCCN3CCOCC3)c2)n1	-12.8%
Cc1cccc(CN2CCOCC2c2[nH]ncc2C)n1 (stereo not given)	6.91%
Nc1cc(-c2c[nH]nc2C2CCN(C(=O)C3CCCC3)C2)ccn1 (stereo not given)	7.49%
Cc1nc(NCc2ccccc2)cc(C(C)Cn2nc(C)c(C)c2C)n1 (stereo not given)	7.03%
Cc1cc(C(=O)NCc2ccc(F)cc2)c2c(C3CCCN3)noc2n1 (stereo not given)	7.16%
CS(=O)(=O)CCCN1CCSCC1c1ccc(Cl)cc1 (stereo not given)	-14.5%
CCOc1ccccc1CCNC(=O)NCC(O)c1cccs1 (stereo not given)	-4.47%
O=C(C1CCCC1)N1CCC(C(O)c2ccc(F)cc2)CC1 (stereo not given)	8.54%
N#CC(NC(=O)c1cccc2c1OCCO2)c1ccc(F)cc1F (stereo not given)	-2.61%
CC(C)CNC(=O)C(C)N1CCN(C2CCN(C(C)C)CC2)CC1 (stereo not given)	-7.09%
Cn1ncc2c(=O)[nH]c(N3CCCC3c3cccc(Cl)c3)nc21 (stereo not given)	19.6%
CC(C)NC(=O)NC(C)c1ccc(-c2ccncc2)cc1 (stereo not given)	0.67%
Cc1cc(C)n(-c2cncc(NCCNC(=O)c3cccnc3)n2)n1	7.45%
O=C(CCNS(=O)(=O)c1ccc(F)cc1)NCc1ccoc1	-6.08%
CC(O)CN1CCN(C(=O)c2cnn(-c3ccccc3Cl)c2)CC1 (stereo not given)	-8.9%
Cc1ccc(C2COCCN2C(=O)c2ccc(C#N)cc2)o1 (stereo not given)	-5.08%

Structure (SMILES)	cytotoxicity at 10 µM
Cc1cccc(S(=O)(=O)N2CSCC2C(=O)NC(C)(C)C)c1 (stereo not given)	-3.75%
CC1CN(C(=O)Nc2ccc(Cl)c(C(=O)NC3CC3)c2)CC(C)(C)O1 (stereo not given)	6.5%
Cc1noc(C)c1CNC(=O)N1CCC(CN2CCC(C)CC2)CC1	6.62%
CC(C)n1cc(CN2CCCN(C(=O)c3ccnn3C)CC2)cn1	2.79%
Cc1cc(S(=O)(=O)NC(=O)CCc2cccnc2)c(C)s1	8.28%
CC(NC(=O)C1CCCC1)c1nc(-c2ccccc2)c[nH]1 (stereo not given)	6%
CCN(CC)Cc1ccccc1NC(=O)N(C)Cc1ccc(OC)cc1	10.7%
Cc1cc(SC(C)(C)C)ccc1NCC(=O)NC(N)=O	-17.1%
Cc1nnc(C(C)N2CCc3[nH]c4ccccc4c3C2)o1 (stereo not given)	-9.42%
COc1cccc(NC(=O)NCC(Cc2cnn(C)c2)C(N)=O)c1 (stereo not given)	-6.52%
Cc1noc(C)c1CC(=O)N1CCCN(C)c2ccc(Cl)cc21	9.71%
CC(C1CC1)N(CC(=O)NCC(F)(F)F)C1CC1 (stereo not given)	-4.42%
O=S(=O)(Cc1ccccc1)NCCc1nnc2n1CCC2	14.5%
Cc1cnn(C2CN(Cc3noc(C)n3)C2)c1	40.3%
CN(C)C(=O)CCCS(=O)(=O)Cc1cc(Cl)c2c(c1)OCCO2	2.47%
COc1ccc(CN(CCC#N)CCN2CCOCC2)c(OC)c1	-1.39%
C[S+]([O-])c1nncn1CC(=O)c1ccc2c(c1)CCO2 (stereo not given)	-2.85%
COc1ccc(OCC(=O)NS(=O)(=O)c2cc(F)ccc2F)cc1	-19.5%
Cc1ccc(CNCC2CCc3nnc(C(C)C)n3C2)s1 (stereo not given)	-4.43%
O=C(N1CCCC1)N1CCc2ncnc(C3CCOC3)c2CC1 (stereo not given)	3.45%
CS(=O)(=O)NCc1ncn2c1CN(C(=O)CC1CCCC1)CCC2	4.79%
CCNc1ncc(C(=O)NCc2ccc3nsnc3c2)cn1	2.34%
Cc1ccsc1CN(Cc1ncccc1C(=O)O)C1CC1	-5.8%
O=C1NCC2(CCCN(C(=O)c3c[nH]nc3C3CCCCC3)C2)O1 (stereo not given)	8.72%
CN(Cc1ccc2nsnc2c1)CC1(O)CCNC1 (stereo not given)	-11.7%
CCN(Cc1cccc(C(=O)Nc2c(C)cnn2C)c1)[C@H]1COC[C@@H]1O	-1.58%
CN1CC(C(=O)N2CCN(c3cccc(Cl)c3)C(=O)C2)NC1=O (stereo not given)	-3.94%
